A3G deaminase: APOBEC3G (human) deaminase inhibition; actives 0.28% (n = 330,000); AID 493012; inhibition, % at 20 µM; Q9HC16; recombinant A3G, ssDNA deamination FAM/TAMRA fluorescence;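 active means inhibition of at least 40% at 20 µM, with no more than 30% in the related APOBEC3A deaminase screen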
Mot1-301 SUMO: SUMOylation pathway inhibition by Mot1-301 growth rescue. S. cerevisiae Mot1-301 growth rescue, ATP luminescence, 38.5C; percent above DMSO median, 100 means doubled. AID 2716. growth rescue, % at 18.8 µM. actives 1% (n = 320,000);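 active means every valid replicate shows activation above 250% relative to neutral control wells; inactive means the rest, any valid replicate at or below 250%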
ARFGAP1 inh: inhibits rat ARF GTPase activating protein 1; Arfgap1-stimulated ARF1 GTP hydrolysis, GDP FP detection; inhibition, % at 16.5 µM; actives 0.26% (n = 360,000); AID 651572;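 active means inhibition above a per-plate limit, mean inhibition of low control wells plus 3 SD, cut at about 25% in these data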
Target sequence (Q62848 1-136 limits assumed): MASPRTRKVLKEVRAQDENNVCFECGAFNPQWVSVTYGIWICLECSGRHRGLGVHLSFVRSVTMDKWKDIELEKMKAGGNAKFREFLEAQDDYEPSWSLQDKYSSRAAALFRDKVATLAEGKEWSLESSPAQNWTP
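System: truncated rat Arfgap1 GAP domain / Medium: HEPES-based buffer, pH 7.5 / Also added: N-terminally truncated human ARF1-GTP substrate / Incubation: enzyme reaction 120 min at 25 °C after 20 min preincubation / Measured by: FP of antibody-bound GDP Alexa 633 tracer, ex 620/em 688 nm / Replicates: singlicate, each compound tested once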
Statin myotox sup: suppressors of simvastatin-induced myotoxicity in C2C12 myotubes; actives 0.78% (n = 330,000); rescue of ATP level, % at 7.49 µM; AID 602340; ATP luminescence, 48 h; scaled: DMSO 0, geranylgeraniol control 100;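 active means mean ATP rescue above about 67%, or every replicate alone reaching that limit, limit read from the data, passing the limit was not always enough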;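 further: myotubes were challenged with 10 µM simvastatin during compound exposure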
ASAP1 inh: blocks human ASAP1-stimulated Arf1 GTP hydrolysis | GDP FP detection | inhibition, % at 16.5 µM | actives 0.19% (n = 360,000); in the data active means inhibition above about 25%
Target sequence (Q9ULH1 325-724 limits assumed): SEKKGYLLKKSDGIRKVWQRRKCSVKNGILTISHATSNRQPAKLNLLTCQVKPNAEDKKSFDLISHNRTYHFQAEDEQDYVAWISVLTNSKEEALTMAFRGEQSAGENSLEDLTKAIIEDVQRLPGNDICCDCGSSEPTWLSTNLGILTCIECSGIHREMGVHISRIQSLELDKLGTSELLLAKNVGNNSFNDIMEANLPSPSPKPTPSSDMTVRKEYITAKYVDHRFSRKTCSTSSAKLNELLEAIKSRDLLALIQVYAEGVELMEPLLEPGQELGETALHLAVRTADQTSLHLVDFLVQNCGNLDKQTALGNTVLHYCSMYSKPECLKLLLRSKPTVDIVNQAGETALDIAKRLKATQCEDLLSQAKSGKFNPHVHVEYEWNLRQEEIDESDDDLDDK
A3A deaminase: blocks human APOBEC3A ssDNA deamination; P31941; recombinant A3A, FAM/TAMRA ssDNA deamination fluorescence; inhibition, % at 20 µM; actives 0.41% (n = 330,000); AID 493011;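 active means at least 40% inhibition at 20 µM here, with at most 30% in a related deaminase screen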
APOBEC3G confirm: confirmation of human APOBEC3G DNA deaminase inhibitors | shares compounds with A3G deaminase | recombinant A3G ssDNA deaminase, UDG/FAM-TAMRA fluorescence | inhibition, % at 20 µM | actives 72% (n = 890) | AID 493152;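 active means inhibition reaching a set limit in any replicate at 20 µM, the limit being 80% of the first screen's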
UDG ctr A3G: counter-screen for APOBEC3G inhibitors: E. coli UDG; shares compounds with A3G deaminase; UDG counterscreen, FAM/TAMRA oligo fluorescence; inhibition, % at 20 µM; 710 tested, under 10 active; AID 504715;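 active means compounds giving 40% or more inhibition at 20 µM in any one of the three replicates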;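 further: inhibitors lower the FAM signal released by uracil excision and alkaline cleavage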
Of the large screens only hits and unclear results are named; the others gave an inactive call (follow-up assays come after a bar, where shown); ! = not active in a repeat. Only some compounds are listed: those with a hit (about 2.1% of all), similar ones and a draw of the others.

C/C=C/c1ccc2c(c1)O[C@@H](CN(C)C(=O)c1ccc(F)cc1)[C@H](C)CN([C@H](C)CO)S2(=O)=O	none (no result: A3G deaminase, Mot1-301 SUMO, ARFGAP1 inh, ASAP1 inh, A3A deaminase)
CCN(CC)S(=O)(=O)c1ccc2c(c1)nc(SCC(=O)N1CCOCC1)n2-c1ccccc1OC	A3G deaminase 44 | APOBEC3G confirm inactive
Cc1ccc2c(c1)-c1c(ssc1=S)C(C)(C)N2C(=O)c1ccco1	A3G deaminase 42 | APOBEC3G confirm 55 | UDG ctr A3G inactive
C/C(=N\NC(=O)c1cccc(N/N=C(\C)c2cc(O)ccc2O)c1)c1cc(O)ccc1O	A3G deaminase 45 (no result: Statin myotox sup) | APOBEC3G confirm inactive | UDG ctr A3G inactive
Nc1nc(SCC(=O)N2N=C3/C(=C/c4ccco4)CCCC3C2c2ccco2)n[nH]1 (centres undefined)	none
COCCCC/C(=N\OCCN)c1ccc(C(F)(F)F)cc1	A3G deaminase 81! | APOBEC3G confirm inactive | UDG ctr A3G inactive
CCC(=O)NC(Cc1ccccc1)c1nc2ccccc2[nH]1 (centres undefined)	none
CN(C)C(=O)C[C@@H]1C[C@@H]2c3cc(NC(=O)CC4CC4)ccc3O[C@@H]2[C@H](CO)O1	none (no result: A3G deaminase, Mot1-301 SUMO, ARFGAP1 inh, ASAP1 inh, A3A deaminase)
CO[C@@H]1CN(C)C(=O)c2ccc(NS(C)(=O)=O)cc2OC[C@H](C)N(CC2CCOCC2)C[C@@H]1C	none (no result: A3G deaminase, Mot1-301 SUMO, ARFGAP1 inh, ASAP1 inh, A3A deaminase)
COc1ccc(-n2sc3ccc(F)cc3c2=O)cc1	A3G deaminase 67 | APOBEC3G confirm 81 | UDG ctr A3G inactive
O=C(NC1CCCCCC1)c1ccc[nH]c1=S	A3G deaminase 55 (no result: Mot1-301 SUMO, Statin myotox sup) | APOBEC3G confirm 66 | UDG ctr A3G inactive
COc1ccc(Cc2n[nH]c(=S)n2C)cc1Br	A3G deaminase 42 (no result: Statin myotox sup) | APOBEC3G confirm 54 | UDG ctr A3G inactive
CCOC(=O)c1sc(=S)n(C)c1NC(=O)c1ccc(OC)cc1	A3G deaminase 53 | APOBEC3G confirm 59 | UDG ctr A3G inactive
Cc1cc(C)c(NC(=O)c2ccccc2CCc2ccccc2)c(C)c1	none
CN1CCN(C(=O)c2sc(=S)n(-c3ccccc3)c2N)CC1	A3G deaminase 66 | APOBEC3G confirm 81 | UDG ctr A3G inactive
CCN1[C@@H]2c3ccc(-c4cccc(F)c4)c(=O)n3C[C@@H]2[C@@H](CO)[C@@H]1C(=O)N1CCCCC1	none (no result: A3G deaminase, Mot1-301 SUMO, ARFGAP1 inh, ASAP1 inh, A3A deaminase)
COc1ccccc1NC(=O)C1=C(C)NC(=O)NC1c1ccccc1[N+](=O)[O-] (centres undefined)	none (no result: Statin myotox sup)
C[C@H]1CN([C@@H](C)CO)C(=O)c2cccc(NC(=O)Nc3ccccc3)c2O[C@@H]1CN(C)CC1CCCCC1	none (no result: A3G deaminase, Mot1-301 SUMO, ARFGAP1 inh, ASAP1 inh, A3A deaminase)
CCCNC(=O)Nc1ccc2c(c1)C(=O)N(C)[C@@H]1CC[C@H](CC(=O)OC)O[C@@H]1CO2	none (no result: A3G deaminase, Mot1-301 SUMO, ARFGAP1 inh, ASAP1 inh, A3A deaminase)
O=C(C[C@H]1CC[C@@H](NC(=O)CC2CC2)[C@H](CO)O1)NCc1ccc(Cl)cc1	none (no result: A3G deaminase, Mot1-301 SUMO, ARFGAP1 inh, ASAP1 inh, A3A deaminase)
N#CC(c1nc2ccccc2nc1N1CCCC1)S(=O)(=O)c1cccs1 (centres undefined)	A3G deaminase 51 (no result: Statin myotox sup) | APOBEC3G confirm inactive | UDG ctr A3G inactive
COc1ccccc1CNc1nc(NCc2ccccc2OC)c2sccc2n1	none (no result: A3G deaminase, Mot1-301 SUMO, A3A deaminase)
CCc1cc2c(NCCC(=O)O)ncnc2s1	none
COc1cccc(-c2cnc3c(c2)C(=O)N([C@@H](C)CO)C[C@H](C)[C@H](CN(C)C(=O)CN(C)C)O3)c1	none (no result: A3G deaminase, Mot1-301 SUMO, ARFGAP1 inh, ASAP1 inh, A3A deaminase)
Oc1ccc(C(=S)N2CCN(c3cccc(Cl)c3)CC2)cc1	A3G deaminase 40 (no result: Statin myotox sup) | APOBEC3G confirm 41 | UDG ctr A3G inactive
CCCc1cc(=O)oc2cc(C)cc(OCc3nn[nH]n3)c12	none
C[C@@H]1CN([C@@H](C)CO)C(=O)Cc2cc(NC(=O)Nc3ccc4c(c3)OCO4)ccc2O[C@H]1CN(C)C(=O)NC1CCCCC1	none (no result: A3G deaminase, Mot1-301 SUMO, ARFGAP1 inh, ASAP1 inh, A3A deaminase)
COc1cc(C(=S)N2CCN(c3cccc(Cl)c3)CC2)ccc1O	A3G deaminase 50 (no result: Mot1-301 SUMO) | APOBEC3G confirm 40 | UDG ctr A3G inactive
S=c1nc(C2COc3ccccc3O2)[nH][nH]1 (centres undefined)	A3G deaminase 52 | APOBEC3G confirm 71 | UDG ctr A3G inactive
Cc1c(Cl)c([N+](=O)[O-])nn1CC(=O)NCC(C)C	A3G deaminase 48 | APOBEC3G confirm inactive | UDG ctr A3G inactive
Cc1cc(OCC(=O)NCCN2CCOCC2)cc(C)c1Cl	A3G deaminase 79 | APOBEC3G confirm inactive | UDG ctr A3G inactive
CC(C)(C)C1CCC2(CC1)NC(=S)N(c1ccccc1)N2 (centres undefined)	A3G deaminase 49, Mot1-301 SUMO 302 (no result: Statin myotox sup) | APOBEC3G confirm inactive | UDG ctr A3G inactive

High-throughput results deposited in PubChem BioAssay by several laboratories.
